B1: Osa-1-4 twister ribozyme (parent)
chain: CCGCCUAACACUGCCAAUGCCGGUCCCAAGCCCGGAUAAAAGUGGAGGGGGCGG

Variants of: B1
Assay: self-cleavage, relative activity (ratio to wild type); higher = more cleavage; co-transcriptional
In short: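 A DNA template encoding a 54-nucleotide twister ribozyme from Oryza sativa was made so that each of the 48 positions downstream of the cleavage site carried 97 % wild-type base and 1 % of each other base. Transcription in vitro ran for 2 h at 37 °C, during which the ribozyme could cleave itself. Reverse transcription used a template-switching oligonucleotide, and the products were PCR-amplified and deep-sequenced. Each read was scored as cleaved or uncleaved by whether upstream sequence was present, and relative activity is the fraction cleaved normalised to wild type.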

Row | Variant | self-cleavage
1 | G30U U18G | 0.04
2 | G30U U18A | 0.03
3 | G30U U18C | 0.04
4 | G30U U37C | 0.04
5 | G30U U37A | 0.02
6 | G30U U37G | 0.04
7 | C32G C9U | 0.04
8 | C32G C9G | 0.11
9 | C32G C9A | 0.03
10 | C31G G48C | 0.03
11 | C31G G48A | 0.03
12 | C31G G48U | 0.02
13 | C32A G53U | 0.05
14 | C32A G53C | 0.02
15 | C32A G53A | 0.08
16 | C31A G22C | 0.02
17 | C31A G22U | 0.04
18 | C31A G22A | 0.04
19 | C31U G49C | 0.05
20 | C31U G49A | 0.06
21 | C31U G49U | 0.06
22 | C31A G23C | 0.02
23 | C31A G23A | 0.03
24 | C31A G23U | 0.02

Row | Variant | self-cleavage
25 | C31U C9A | 0.11
26 | C31U C9U | 0.32
27 | C31U C9G | 0.16
28 | C32A G49A | 0.04
29 | C32A G49U | 0.04
30 | C32A G49C | 0.03
31 | C31U G51A | 0.29
32 | C31U G51C | 0.06
33 | C31U G51U | 0.13
34 | C31A U43G | 0.04
35 | C31A U43C | 0.03
36 | C31A U43A | 0.03
37 | C31U U12A | 0.28
38 | C31U U12C | 0.11
39 | C31U U12G | 0.19
40 | C31U G54C | 0.27
41 | C31U G54A | 0.32
42 | C31U G54U | 0.5
43 | C31A G51A | 0.04
44 | C31A G51U | 0.04
45 | C31A G51C | 0.02
46 | C31A U18G | 0.05
47 | C31A U18A | 0.04
48 | C31A U18C | 0.04

Row | Variant | self-cleavage
49 | C31A G30U | 0.01
50 | C31A G30C | 0.03
51 | C31A G30A | 0.02
52 | C31A | 0.04
53 | C31U | 0.97
54 | C31G | 0.11
55 | C32A C33U | 0.05
56 | C32A C33G | 0.03
57 | C32A C33A | 0.07
58 | C31G G49U | 0.03
59 | C31G G49C | 0.03
60 | C31G G49A | 0.05
61 | C31A G47C | 0.02
62 | C31A G47A | 0.02
63 | C31A G47U | 0.02
64 | C32A G30U | 0.02
65 | C32A G30C | 0.03
66 | C32A G30A | 0.02
67 | C32A G44U | 0.08
68 | C32A G44C | 0.07
69 | C32A G44A | 0.06
70 | C31U G53A | 0.19
71 | C31U G53C | 0.05
72 | C31U G53U | 0.08

Row | Variant | self-cleavage
73 | C32A U37G | 0.18
74 | C32A U37C | 0.13
75 | C32A U37A | 0.14
76 | C32A G23A | 0.17
77 | C32A G23U | 0.48
78 | C32A G23C | 0.03
79 | C31G C33G | 0.03
80 | C31G C33A | 0.04
81 | C31G C33U | 0.06
82 | C31G G34U | 0.08
83 | C31G G34A | 0.11
84 | C31G G34C | 0.1
85 | C31A G44C | 0.03
86 | C31A G44U | 0.03
87 | C31A G44A | 0.04
88 | C31G G42A | 0.1
89 | C31G G42U | 0.02
90 | C31G G42C | 0.05
91 | C32A G51C | 0.03
92 | C32A G51A | 0.07
93 | C32A G51U | 0.04
94 | C31A G35A | 0.05
95 | C31A G35U | 0.05
96 | C31A G35C | 0.03

Row | Variant | self-cleavage
97 | C31G G51U | 0.05
98 | C31G G51A | 0.08
99 | C31G G51C | 0.04
100 | C32G | 0.18
101 | C32A | 0.15
102 | C32A C52A | 0.1
103 | C32A C52G | 0.1
104 | C32A C52U | 0.18
105 | C31G G35C | 0.04
106 | C31G G35A | 0.15
107 | C31G G35U | 0.12
108 | C31G U43C | 0.06
109 | C31G U43G | 0.09
110 | C31G U43A | 0.1
111 | C31A U24G | 0.01
112 | C31A U24A | 0.02
113 | C31A U24C | 0.02
114 | C31G G23A | 0.06
115 | C31G G23U | 0.03
116 | C31G G23C | 0.11
117 | C31A U12C | 0.02
118 | C31A U12G | 0.04
119 | C31A U12A | 0.04
120 | C31U G50U | 0.6

Row | Variant | self-cleavage
121 | C31U G50C | 0.26
122 | C31U G50A | 0.64
123 | C32A U12C | 0.04
124 | C32A U12A | 0.07
125 | C32A U12G | 0.06
126 | C31G G54U | 0.19
127 | C31G G54A | 0.1
128 | C31G G54C | 0.07
129 | C32A C9U | 0.05
130 | C32A C9G | 0.06
131 | C32A C9A | 0.05
132 | C32A G47C | 0.03
133 | C32A G47A | 0.04
134 | C32A G47U | 0.04
135 | C31U C33G | 0.06
136 | C31U C33A | 0.08
137 | C31U C33U | 0.31
138 | C31A U37G | 0.05
139 | C31A U37C | 0.04
140 | C31A U37A | 0.03
141 | C31G G22C | 0.04
142 | C31G G22U | 0.05
143 | C31G G22A | 0.11
144 | C31A C33A | 0.05

Row | Variant | self-cleavage
145 | C31A C33G | 0.02
146 | C31A C33U | 0.03
147 | C31U U18G | 0.82
148 | C31U U18C | 0.87
149 | C31U U18A | 0.9
150 | C32A U43G | 0.05
151 | C32A U43A | 0.07
152 | C32A U43C | 0.06
153 | C31G C52A | 0.1
154 | C31G C52G | 0.15
155 | C31G C52U | 0.12
156 | C31G G47C | 0.03
157 | C31G G47U | 0.04
158 | C31G G47A | 0.04
159 | C31A C52U | 0.05
160 | C31A C52G | 0.05
161 | C31A C52A | 0.05
162 | C31G U24A | 0.04
163 | C31G U24C | 0.03
164 | C31G U24G | 0.02
165 | C31G C9A | 0.03
166 | C31G C9U | 0.06
167 | C31G C9G | 0.23
